Measured values published in ChEMBL document CHEMBL1139313, “Synthesis and antimalarial activity of new 4-amino-7-chloroquinolyl amides, sulfonamides, ureas and thioureas” (Bioorg Med Chem, 2009).

Key:
[1] = test system: Plasmodium falciparum; test: Antimalarial activity against chloroquine-resistant Plasmodium falciparum Dd2 after 72 hrs; type: functional, organism-based; conditions: Dd2, 72 h
In short: (§1)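 SYBR Green I growth assay. Sorbitol-synchronized P. falciparum cultures (>95% ring stage) at final 1% hematocrit and 0.5% parasitemia, exposed to drug dilutions in complete medium for 72 h at 37 °C. Dye added, then 1 h at 37 °C; fluorescence read at 490 nm excitation / 530 nm emission. Each dilution run in triplicate; IC50 averaged over ≥2 separate assays. RI relates Dd2 IC50 to HB3 IC50.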

[2] = test system: Plasmodium falciparum; test: Antimalarial activity against chloroquine-sensitive Plasmodium falciparum HB3 after 72 hrs; type: functional, organism-based; conditions: HB3, 72 h; in short: as §1
[3] = Resistant index, IC50 for chloroquine-resistant Plasmodium falciparum Dd2 to IC50 for chloroquine-sensitive Plasmodium falciparum HB3; type: functional; in short: as §1

SMILES	IC50 [1] [nM]	IC50 [2] [nM]	Ratio IC50 [3]
COc1ccccc1NC(=O)NCCCNc1ccnc2cc(Cl)ccc12	539	365	1.5
O=C(NCCCNc1ccnc2cc(Cl)ccc12)c1ccc(O)nc1	> 1000	> 1000	
CCN(CCNc1ccnc2cc(Cl)ccc12)CCNS(=O)(=O)c1ccc(Oc2ccccc2)nc1	274	140	2
O=C(CCc1nc2ccccc2[nH]1)NCCCNc1ccnc2cc(Cl)ccc12	> 1000	756	
CN(C)c1ccc(NC(=O)NCCCNc2ccnc3cc(Cl)ccc23)cc1	674	436	1.6
CN(C)c1cccc(C(=O)NCCCNc2ccnc3cc(Cl)ccc23)c1	792	449	1.8
O=C(NCCCNc1ccnc2cc(Cl)ccc12)c1cc(C(F)(F)F)cc(C(F)(F)F)c1	236	145	1.6
COc1cc([N+](=O)[O-])ccc1NC(=O)NCCCNc1ccnc2cc(Cl)ccc12	> 1000	281	
CCN(CC)CCC(=O)NCCCNc1ccnc2cc(Cl)ccc12	559	23	24.4
CCN(CCCCNc1ccnc2cc(Cl)ccc12)CCNS(=O)(=O)c1cccc2c(N(C)C)cccc12	125	82	1.5
CCN(CCNC(=O)C(F)(F)C(F)(F)C(F)(F)F)CCNc1ccnc2cc(Cl)ccc12	556	180	3.1
CN1CCOc2cc(S(=O)(=O)NCCCNc3ccnc4cc(Cl)ccc34)ccc21	> 1000	960	
O=S(=O)(NCCCNc1ccnc2cc(Cl)ccc12)c1cccc2cccnc12	607	453	1.3
CCN(CCCC(C)Nc1ccnc2cc(Cl)ccc12)CCNS(=O)(=O)c1cccc2c(N(C)C)cccc12 (stereo not given)	260	220	1.2
O=C(NCCCNc1ccnc2cc(Cl)ccc12)C(F)(F)C(F)(F)C(F)(F)C(F)(F)C(F)(F)C(F)(F)C(F)(F)F	197	166	1.2
CN(C)c1ccc(NC(=S)NCCCNc2ccnc3cc(Cl)ccc23)c2ccccc12	606	291	2.1
CCN(CCNC(=O)c1c(F)c(F)c(F)c(F)c1F)CCNc1ccnc2cc(Cl)ccc12	314	118	2.7
O=C(NCCCNc1ccnc2cc(Cl)ccc12)c1ccccc1Sc1ccccc1	> 1000	> 1000	
COc1ccc(NC(=S)NCCCNc2ccnc3cc(Cl)ccc23)cc1	353	229	1.5
O=C(NCCCNc1ccnc2cc(Cl)ccc12)c1ccccc1NCCc1ccccc1	> 1000	> 1000	
CC(C)(C)OC(=O)N[C@H](Cc1c[nH]c2ccccc12)C(=O)NCCCNc1ccnc2cc(Cl)ccc12	764	500	1.5
CC(C)(C)OC(=O)N[C@@H](CCCCNC(=O)OCc1ccccc1)C(=O)NCCCNc1ccnc2cc(Cl)ccc12	> 1000	902	
O=S(=O)(NCCCNc1ccnc2cc(Cl)ccc12)c1ccc(Oc2ccccc2)nc1	> 1000	> 1000	
CCN(CC)CCC(=O)NCCCCCNc1ccnc2cc(Cl)ccc12	672	16	41.2
COc1ccc(NC(=O)NCCCNc2ccnc3cc(Cl)ccc23)cc1	596	316	1.9

SMILES	IC50 [1] [nM]	IC50 [2] [nM]	Ratio IC50 [3]
CCN(CCNC(=O)C(F)(F)C(F)(F)C(F)(F)C(F)(F)C(F)(F)C(F)(F)C(F)(F)F)CCNc1ccnc2cc(Cl)ccc12	87	72	1.2
CN(C)c1cccc2c(S(=O)(=O)NCCCNc3ccnc4cc(Cl)ccc34)cccc12	966	754	1.3
O=C(NCCCNc1ccnc2cc(Cl)ccc12)c1ccccc1Nc1cccc2ccccc12	> 1000	> 1000	
CCN(CCNc1ccnc2cc(Cl)ccc12)CCNS(=O)(=O)c1cccc2c(N(C)C)cccc12	23	18	1.3
O=C(NCCCNc1ccnc2cc(Cl)ccc12)c1c(F)c(F)c(F)c(F)c1F	510	276	1.9
CCN(CCNc1ccnc2cc(Cl)ccc12)CCNS(=O)(=O)c1ccc2c(c1)OCCN2C	286	171	1.7
CCN(CCNc1ccnc2cc(Cl)ccc12)CCNS(=O)(=O)c1cccc2cccnc12	443	310	1.4
O=C(NCCCNc1ccnc2cc(Cl)ccc12)c1ccc(F)cc1NCc1ccccc1	305	> 1000	
Nc1ccc(N)c(C(=O)NCCCNc2ccnc3cc(Cl)ccc23)c1	651	179	3.6
CCN(CCCNc1ccnc2cc(Cl)ccc12)CCNS(=O)(=O)c1cccc2c(N(C)C)cccc12	411	115	3.6
CCN(CCCCCNc1ccnc2cc(Cl)ccc12)CCNS(=O)(=O)c1cccc2c(N(C)C)cccc12	115	70	1.7
CCN(CCNc1ccnc2cc(Cl)ccc12)CCNS(=O)(=O)c1cccnc1	512	124	4.1
O=C(NCCCNc1ccnc2cc(Cl)ccc12)c1ccccc1SC1CCCCC1	> 1000	> 1000	
CCN(CCNC(=O)c1ccc(F)cc1NCc1ccccc1)CCNc1ccnc2cc(Cl)ccc12	199	80	2.5
O=C(NCCCNc1ccnc2cc(Cl)ccc12)C(F)(F)C(F)(F)C(F)(F)F	277	234	1.2
CCN(CCCCCCNc1ccnc2cc(Cl)ccc12)CCNS(=O)(=O)c1cccc2c(N(C)C)cccc12	147	272	0.5
COc1cc([N+](=O)[O-])ccc1NC(=S)NCCCNc1ccnc2cc(Cl)ccc12	801	208	3.9
CCN(CCNC(=O)c1cc(C(F)(F)F)cc(C(F)(F)F)c1)CCNc1ccnc2cc(Cl)ccc12	137	97	1.4
CCN(CC)CCC(=O)NCCCCCCNc1ccnc2cc(Cl)ccc12	385	28	12.9
CC(C)(C)OC(=O)N[C@@H](Cc1c[nH]c2ccccc12)C(=O)NCCCNc1ccnc2cc(Cl)ccc12	> 1000	479	
CCN(CC)CCC(=O)NCCNc1ccnc2cc(Cl)ccc12	760	32	24.1
CC(C)(C)OC(=O)N1CCC[C@H]1C(=O)NCCCNc1ccnc2cc(Cl)ccc12	> 1000	> 1000	
O=C(NCCCNc1ccnc2cc(Cl)ccc12)c1cccnc1	> 1000	> 1000	
CN(C)c1ccc(NC(=S)NCCCNc2ccnc3cc(Cl)ccc23)cc1	482	272	1.8
CCN(CC)CCC(=O)NCCCCNc1ccnc2cc(Cl)ccc12	> 1000	29	
